According to ChEMBL document CHEMBL1132151, “Design and structure-activity relationships of potent and selective inhibitors of blood coagulation factor Xa” (J Med Chem, 1999):

How the values were obtained:
Coagulation factor X = Coagulation factor X (Homo sapiens, UniProt P00742); assay: Compound was evaluated for the inhibition of human Coagulation factor Xa
Prothrombin [1] = biological target: T1, Prothrombin (Homo sapiens, UniProt P00734); assay: Inhibition of human thrombin
Outline: (§1)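 Preincubated with compound 30 min, then Pefachrome TH at 50 μM final. p-Nitroanilide release followed at 405 nm for 5 min. IC50 from initial velocities; apparent Ki via Cheng-Prusoff, assuming competitive inhibition.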

Serine protease 1 = biological target: T2, Serine protease 1 (Bos taurus, UniProt P00760); assay: Inhibitory activity against bovine pancreatic trypsin
T2 sequence (P00760 whole entry): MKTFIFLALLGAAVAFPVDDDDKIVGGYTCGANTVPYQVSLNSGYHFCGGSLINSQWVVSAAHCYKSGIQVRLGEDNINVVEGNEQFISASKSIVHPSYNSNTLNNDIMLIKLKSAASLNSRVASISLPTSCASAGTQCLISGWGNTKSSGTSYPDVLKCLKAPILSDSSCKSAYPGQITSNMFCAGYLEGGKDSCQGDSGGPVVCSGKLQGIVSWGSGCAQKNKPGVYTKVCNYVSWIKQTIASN
Outline: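 Bovine trypsin at 1 nM final, with buffer 0.05 M Tris, 0.15 M NaCl, 0.1% PEG-8000, 0.02 M CaCl2, pH 7.5, room temperature. 30 min compound preincubation, then S-2765 at 250 μM final. 405 nm read continuously for 5 min. IC50 from initial rates; apparent Ki by Cheng-Prusoff, assuming competitive kinetics.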

[2] = biological target: T3, Vitamin K-dependent protein C (Homo sapiens, UniProt P04070); assay: Compound was evaluated for the inhibition of activated protein C (aPC)
Outline: (§2)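 Human aPC, final enzyme 1 nM, in 0.05 M Tris, 0.15 M NaCl, 0.1% PEG-8000, 0.02 M CaCl2, pH 7.5. Compound preincubated with enzyme 30 min at room temperature. S-2366 at 500 μM final started the reaction. p-Nitroanilide release read continuously at 405 nm for 5 min, under 10% substrate consumed. IC50 from initial velocities; apparent Ki by Cheng-Prusoff, competitive mechanism assumed.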

Plasminogen = Plasminogen (Homo sapiens, UniProt P00747); assay: Compound was evaluated for the inhibition of plasmin
Outline: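 Compound preincubated 30 min, then S-2366 at 300 μM final. Continuous 405 nm read over 5 min. Initial velocities gave IC50; apparent Ki from Cheng-Prusoff, assuming competitive mechanism.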

[3] = biological target: Tissue-type plasminogen activator (Homo sapiens, UniProt P00750); assay: Compound was evaluated for the inhibition of Tissue type plasminogen activator (tissue plasminogen activator)
Outline: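 tPA, final enzyme 1 nM, in 0.05 M Tris, 0.15 M NaCl, 0.1% (w/v) BSA, pH 7.5. Preincubated 30 min with compound at room temperature, then Pefachrome-tPA at 500 μM final added. Release of p-nitroanilide monitored at 405 nm for 5 min. IC50 taken from initial rates; apparent Ki via Cheng-Prusoff, assuming competitive inhibition.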

[4] = biological target: T3, Vitamin K-dependent protein C; assay: Compound was evaluated for the inhibition of Activated protein C (aPC); outline: as §2
Prothrombin [5] = biological target: T1, Prothrombin; assay: Compound was evaluated for the inhibition of thrombin.; outline: as §1

Sequence of Coagulation factor X (P00742 41-179 limits assumed): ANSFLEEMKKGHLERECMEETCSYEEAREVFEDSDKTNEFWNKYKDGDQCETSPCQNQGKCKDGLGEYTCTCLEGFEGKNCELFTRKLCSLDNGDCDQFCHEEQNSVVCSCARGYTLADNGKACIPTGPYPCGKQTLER
Sequence of Coagulation factor X (P00742 235-488 limits assumed): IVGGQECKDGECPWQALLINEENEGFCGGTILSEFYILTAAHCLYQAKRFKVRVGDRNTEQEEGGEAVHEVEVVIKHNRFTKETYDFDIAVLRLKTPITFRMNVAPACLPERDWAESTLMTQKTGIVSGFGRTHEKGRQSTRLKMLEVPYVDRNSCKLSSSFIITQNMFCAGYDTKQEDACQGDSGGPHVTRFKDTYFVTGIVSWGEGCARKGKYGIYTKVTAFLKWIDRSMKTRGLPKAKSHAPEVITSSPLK
T3 sequence (P04070 43-197 limits assumed): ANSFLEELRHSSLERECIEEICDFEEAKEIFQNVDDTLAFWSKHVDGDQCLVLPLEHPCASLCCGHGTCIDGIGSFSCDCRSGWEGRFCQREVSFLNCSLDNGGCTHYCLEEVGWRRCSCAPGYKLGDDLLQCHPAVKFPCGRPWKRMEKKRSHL
T3 sequence (P04070 212-461 limits assumed): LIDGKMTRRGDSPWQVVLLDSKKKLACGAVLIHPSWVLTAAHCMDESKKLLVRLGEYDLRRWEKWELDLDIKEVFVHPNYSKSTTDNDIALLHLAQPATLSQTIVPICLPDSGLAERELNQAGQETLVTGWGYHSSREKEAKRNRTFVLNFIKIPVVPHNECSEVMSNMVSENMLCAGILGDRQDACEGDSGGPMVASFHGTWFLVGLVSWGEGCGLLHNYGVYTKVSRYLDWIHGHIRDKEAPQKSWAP
Sequence of Plasminogen (P00747 97-580 limits assumed): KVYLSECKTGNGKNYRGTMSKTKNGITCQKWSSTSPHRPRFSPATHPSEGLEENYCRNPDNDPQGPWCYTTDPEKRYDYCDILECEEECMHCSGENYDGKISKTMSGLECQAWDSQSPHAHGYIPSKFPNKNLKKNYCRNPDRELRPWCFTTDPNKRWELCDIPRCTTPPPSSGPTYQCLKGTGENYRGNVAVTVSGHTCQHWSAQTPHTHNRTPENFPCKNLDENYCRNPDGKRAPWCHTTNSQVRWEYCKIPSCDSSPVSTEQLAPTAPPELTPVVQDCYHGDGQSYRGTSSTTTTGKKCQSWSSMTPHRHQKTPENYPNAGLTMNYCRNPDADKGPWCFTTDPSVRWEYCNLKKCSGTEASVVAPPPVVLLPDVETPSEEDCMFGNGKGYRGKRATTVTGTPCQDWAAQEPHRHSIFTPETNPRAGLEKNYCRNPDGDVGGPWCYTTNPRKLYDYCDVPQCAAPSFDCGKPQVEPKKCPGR
Sequence of Plasminogen (P00747 581-810 limits assumed): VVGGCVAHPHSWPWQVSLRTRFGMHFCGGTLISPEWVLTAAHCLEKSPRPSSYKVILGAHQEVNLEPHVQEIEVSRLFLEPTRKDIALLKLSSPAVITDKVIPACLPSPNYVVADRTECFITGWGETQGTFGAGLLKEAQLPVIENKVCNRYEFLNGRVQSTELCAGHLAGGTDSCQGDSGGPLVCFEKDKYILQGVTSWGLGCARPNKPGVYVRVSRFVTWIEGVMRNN
Sequence of Tissue-type plasminogen activator (P00750 whole entry): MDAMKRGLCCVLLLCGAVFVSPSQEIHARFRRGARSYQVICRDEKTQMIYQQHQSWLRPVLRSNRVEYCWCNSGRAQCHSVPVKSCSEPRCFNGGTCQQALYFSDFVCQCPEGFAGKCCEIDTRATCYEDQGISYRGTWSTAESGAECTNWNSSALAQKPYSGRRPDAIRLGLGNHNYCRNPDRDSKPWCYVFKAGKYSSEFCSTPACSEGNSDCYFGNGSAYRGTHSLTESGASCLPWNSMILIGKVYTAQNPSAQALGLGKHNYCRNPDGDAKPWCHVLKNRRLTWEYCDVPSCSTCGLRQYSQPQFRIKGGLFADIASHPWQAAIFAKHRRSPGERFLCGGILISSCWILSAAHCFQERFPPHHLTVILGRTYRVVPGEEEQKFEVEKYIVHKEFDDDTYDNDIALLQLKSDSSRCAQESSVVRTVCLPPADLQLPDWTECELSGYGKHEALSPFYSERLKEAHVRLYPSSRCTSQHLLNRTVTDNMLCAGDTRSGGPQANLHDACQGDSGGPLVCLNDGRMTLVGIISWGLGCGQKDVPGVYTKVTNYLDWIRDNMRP

SMILES	Ki (Coagulation factor X) [nM]	Ki (Prothrombin [1]) [nM]	Ki (Serine protease 1) [nM]	Ki [2] [nM]	Ki (Plasminogen) [nM]	Ki [3] [nM]	Ki [4] [nM]	Ki (Prothrombin [5]) [nM]
COc1ccc2ccc(S(=O)(=O)N[C@H]3CCN(Cc4cccc(C(=N)N)c4)C3=O)cc2c1	–	–	–	1200	4700	> 10000	–	–
N=C(N)c1cccc(CN2CC[C@H](NS(=O)(=O)c3cccc(-c4ccccc4)c3)C2=O)c1	440	> 4000	> 2900	–	–	–	–	–
N=C(N)c1cccc(CN2CCC[C@H](NS(=O)(=O)c3ccc4ccccc4c3)C2=O)c1	1300	> 4000	> 2900	–	–	–	–	–
N=C(N)c1cccc(CN2CC[C@H](NS(=O)(=O)c3ccc4cc(Cl)ccc4c3)C2=O)c1	70	1500	> 2900	–	–	–	–	–
N=C(N)c1cccc(CN2C[C@@H](NS(=O)(=O)c3ccc4ccccc4c3)CC2=O)c1	9800	> 4000	> 2900	–	–	–	–	–
N=C(N)c1cccc(CN2CC[C@H](NS(=O)(=O)c3ccc(Cc4ccccc4)cc3)C2=O)c1	1100	> 4000	> 2900	–	–	–	–	–
COc1cccc(-c2ccc(S(=O)(=O)N[C@H]3CCN(Cc4cccc(C(=N)N)c4)C3=O)cc2)c1	100	2500	> 2900	–	–	–	–	–
COc1ccc2ccc(S(=O)(=O)N[C@H]3CCN(Cc4ccc(C(=N)N)o4)C3=O)cc2c1	570	> 4000	> 2900	–	–	–	–	–
N=C(N)c1cccc(CN2CCCC[C@H](NS(=O)(=O)c3ccc4ccccc4c3)C2=O)c1	7000	> 4000	> 2900	–	–	–	–	–
COc1ccc2cc(S(=O)(=O)N[C@H]3CCN(Cc4cccc(C(=N)N)c4)C3=O)ccc2c1	1000	900	> 2900	–	–	–	–	–
COc1ccccc1-c1ccc(S(=O)(=O)N[C@H]2CCN(Cc3cccc(C(=N)N)c3)C2=O)cc1	190	> 4000	> 2900	–	–	–	–	–
N=C(N)c1cccc(CN2CC[C@H](NS(=O)(=O)c3ccc(Oc4ccccc4)cc3)C2=O)c1	380	> 4000	> 2900	–	–	–	–	–
Cc1cccc(-c2ccc(S(=O)(=O)N[C@H]3CCN(Cc4cccc(C(=N)N)c4)C3=O)cc2)c1	120	> 4000	> 2900	–	–	–	–	–
COc1ccc2ccc(S(=O)(=O)N[C@H]3CCN(Cc4coc(C(=N)N)c4)C3=O)cc2c1	180	> 4000	> 2900	–	–	–	–	–
N=C(N)c1cccc(CN2CC[C@H](NS(=O)(=O)c3ccc4ccc(O)cc4c3)C2=O)c1	500	> 4000	> 2900	–	–	–	–	–
N=C(N)c1cccc(CN2C[C@H](NS(=O)(=O)c3ccc4ccccc4c3)C2=O)c1	9900	> 4000	> 2900	–	–	–	–	–
N=C(N)c1cccc(CN2CC[C@H](NS(=O)(=O)c3cccc4ccccc34)C2=O)c1	750	> 4000	> 2900	–	–	–	–	–
COc1ccc2ccc(S(=O)(=O)N[C@H]3CCN(Cc4ccc(C(=N)N)s4)C3=O)cc2c1	220	–	–	–	–	–	–	–

Second part, the compound after the results:

Ki (Coagulation factor X) [nM]	Ki (Prothrombin [1]) [nM]	Ki (Serine protease 1) [nM]	Ki [2] [nM]	Ki (Plasminogen) [nM]	Ki [3] [nM]	Ki [4] [nM]	Ki (Prothrombin [5]) [nM]	SMILES
> 10000	> 4000	> 2900	–	–	–	–	–	N=C(N)c1cccc(CN2CC[C@H](NS(=O)(=O)c3ccc4ccccc4c3)C2)c1
280	1900	> 2900	–	–	–	–	–	CCOc1ccc2ccc(S(=O)(=O)N[C@H]3CCN(Cc4cccc(C(=N)N)c4)C3=O)cc2c1
41	440	1800	–	–	–	–	–	COc1ccc2ccc(S(=O)(=O)N(Cc3ccccc3)[C@H]3CCN(Cc4cccc(C(=N)N)c4)C3=O)cc2c1
120	> 4000	> 2900	–	–	–	–	–	COc1ccc2ccc(S(=O)(=O)N(CC(=O)O)[C@H]3CCN(Cc4cccc(C(=N)N)c4)C3=O)cc2c1
21	1080	1390	–	–	–	–	–	COc1ccc2ccc(S(=O)(=O)N(Cc3cc[nH]n3)[C@H]3CCN(Cc4cccc(C(=N)N)c4)C3=O)cc2c1
11	1300	500	–	–	–	–	–	COc1ccc2ccc(S(=O)(=O)N[C@H]3CCN(Cc4csc(C(=N)N)c4)C3=O)cc2c1
31	1160	1940	–	–	–	–	–	COc1ccc2ccc(S(=O)(=O)N(Cc3ccccn3)[C@H]3CCN(Cc4cccc(C(=N)N)c4)C3=O)cc2c1
56	1500	2000	–	–	–	–	–	COc1ccc2ccc(S(=O)(=O)N(CCC(N)=O)[C@H]3CCN(Cc4cccc(C(=N)N)c4)C3=O)cc2c1
19	360	1080	–	–	–	–	–	COc1ccc2ccc(S(=O)(=O)N(Cc3ccsc3)[C@H]3CCN(Cc4cccc(C(=N)N)c4)C3=O)cc2c1
34	970	1940	–	–	–	–	–	COc1ccc2ccc(S(=O)(=O)N(Cc3cccs3)[C@H]3CCN(Cc4cccc(C(=N)N)c4)C3=O)cc2c1
370	1600	1600	–	–	–	–	–	CCc1ccc2ccc(S(=O)(=O)N[C@H]3CCN(Cc4cccc(C(=N)N)c4)C3=O)cc2c1
–	> 4000	2900	–	4700	> 10000	7000	–	N=C(N)c1cccc(CN2CC[C@H](NS(=O)(=O)c3ccc4ccccc4c3)C2=O)c1
100	1340	1100	–	–	–	–	–	Cc1ccc2ccc(S(=O)(=O)N[C@H]3CCN(Cc4cccc(C(=N)N)c4)C3=O)cc2c1
25	1440	1000	–	–	–	–	–	COc1ccc2ccc(S(=O)(=O)N(CC(N)=O)[C@H]3CCN(Cc4cccc(C(=N)N)c4)C3=O)cc2c1
340	630	80	–	–	–	–	–	N=C(N)c1cccc(CNC(=O)CNS(=O)(=O)c2ccc3ccccc3c2)c1
43	880	1400	–	–	–	–	–	CCN([C@H]1CCN(Cc2cccc(C(=N)N)c2)C1=O)S(=O)(=O)c1ccc2ccc(OC)cc2c1
83	2400	940	–	–	–	–	–	COc1ccc2ccc(S(=O)(=O)N[C@H]3CCN(Cc4cc(C(=N)N)cs4)C3=O)cc2c1
900	> 4000	2900	–	–	–	–	–	N=C(N)c1cccc(Cn2cc(CCc3ccc4ccccc4c3)c3ccccc32)c1
110	2040	2840	–	–	–	–	–	COc1ccc2ccc(S(=O)(=O)N[C@H]3CCN(Cc4ccnc(C(=N)N)c4)C3=O)cc2c1
–	–	530	2400	4400	8600	–	1000	COc1ccc2ccc(S(=O)(=O)N(C)[C@H]3CCN(Cc4csc(C(=N)N)c4)C3=O)cc2c1
970	> 4000	2300	–	–	–	–	–	COc1ccc2ccc(S(=O)(=O)N[C@H]3CCN(Cc4ccc(C(=N)N)cc4)C3=O)cc2c1
120	2600	1300	–	–	–	–	–	N=C(N)c1cccc(CN2CC[C@H](NS(=O)(=O)c3ccc4ccc(N)cc4c3)C2=O)c1
78	1200	2000	–	–	–	–	–	N=C(N)c1cccc(CN2CC[C@H](NS(=O)(=O)c3ccc4ccc(Cl)cc4c3)C2=O)c1
250	> 4000	1500	–	–	–	–	–	CNc1ccc2ccc(S(=O)(=O)N[C@H]3CCN(Cc4cccc(C(=N)N)c4)C3=O)cc2c1
